# Laboratory results taken from ChEMBL document CHEMBL3259670, “Discovery of 1-aryloxyethyl piperazine derivatives as Kv1.5 potassium channel inhibitors (part I)” (Eur J Med Chem, 2014).
# Where a name gives a salt, the structure may show the parent alone. Activity calls are given as the source filed them. No cut-off for these calls is given here.
# Legend:
# [1] = target: T1, Potassium voltage-gated channel subfamily A member 5 (Homo sapiens, UniProt P22460); assay: Inhibition of human Kv1.5 channel expressed in HEK293 cells by whole cell patch clamp assay; format: cell-based
# In short: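 Whole-cell patch clamp was done on transfected HEK293 cells, harvested by trypsin and used the same day, with 4–6 MΩ pipettes at 25 °C. IKur was elicited by 500-ms steps to +60 mV from a −80 mV holding potential at 0.1 Hz. Compound was applied at least 5 min after current stabilization. IC50 came from cell-by-cell Hill fits, with at least 3 cells per concentration; mean ± SD.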
# [2] = Dissociation constant, pKa of the compound; format: physicochemical
# In short: (§1)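 pKa and log D at pH 7.4 were determined by Avdeef–Bucher potentiometric titration on a Gemini Profiler instrument.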
# [3] = Partition coefficient, log D of the compound at pH 7.4; format: physicochemical; settings: octanol/water; in short: as §1
# [4] = (§2) Apparent permeability from basolateral to apical side in MDCK cells; format: ADME, cell-based, Canis lupus familiaris; settings: dog
# In short: (§3)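 Bidirectional transport (apical→basolateral and basolateral→apical) was measured in parental MDCK cells and in MDR1-MDCK cells, which stably express multidrug resistance gene 1, to assess P-glycoprotein substrate status. Apparent permeability coefficients (Papp) were determined for each direction. Efflux ratios are ratios of the directional Papp values, computed per cell line. Mean ± SD, n = 3.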
# [5] = (§4) Apparent permeability from apical to basolateral side in MDCK cells; format: ADME, cell-based, Canis lupus familiaris; settings: dog; in short: as §3
# MDR1 [6] = assay: (§5) Apparent permeability from basolateral to apical side in MDCK cells expressing MDR1; format: ADME, cell-based, Canis lupus familiaris; settings: dog, MDCK-MDR1; in short: as §3
# MDR1 [7] = assay: (§6) Apparent permeability from apical to basolateral side in MDCK cells expressing MDR1; format: ADME, cell-based, Canis lupus familiaris; settings: dog, MDCK-MDR1; in short: as §3
# MDCK [8] = assay: Efflux ratio of permeability from apical to basolateral over basolateral to apical in MDCK cells; format: ADME, cell-based, Canis lupus familiaris; settings: dog; in short: as §3
# MDCK [9] = assay: Efflux ratio of permeability from apical to basolateral over basolateral to apical in MDCK cells expressing MDR1; format: ADME, cell-based, Canis lupus familiaris; settings: dog; in short: as §3
# Rattus norvegicus [10] = assay: Inhibition of Cacl2-Ach-induced atrial fibrillation Sprague-Dawley rat model assessed as reduction in duration of atrial fibrillation at 2.5 mg/kg, ip during day 1 to day 3; format: functional, organism-based; design: dose 2.5 mg/kg; settings: Cardiac atrium
# Rattus norvegicus [11] = assay: Inhibition of Cacl2-Ach-induced atrial fibrillation Sprague-Dawley rat model assessed as reduction in duration of atrial fibrillation at 2.5 mg/kg, ip during day 4 to day 7; format: functional, organism-based; design: dose 2.5 mg/kg; settings: Cardiac atrium
# Rattus norvegicus [12] = assay: Inhibition of Cacl2-Ach-induced atrial fibrillation Sprague-Dawley rat model assessed as increase in atrial effective refractory period at 2.5 mg/kg, ip; settings: Cardiac atrium
# MDCK [13] = assay: as §2; format: ADME, cell-based, Canis lupus familiaris; settings: dog; in short: as §3
# MDCK [14] = assay: as §4; format: ADME, cell-based, Canis lupus familiaris; settings: dog; in short: as §3
# MDCK [15] = assay: as §5; format: ADME, cell-based, Canis lupus familiaris; settings: dog, mdck; in short: as §3
# MDCK [16] = assay: as §6; format: ADME, cell-based, Canis lupus familiaris; settings: dog, mdck; in short: as §3
# [17] = target: T1, Potassium voltage-gated channel subfamily A member 5; assay: Inhibition of human Kv1.5 channel expressed in HEK293 cells at 11 uM by whole cell patch clamp assay; format: cell-based
# Rattus norvegicus [18] = assay: Inhibition of Cacl2-Ach-induced atrial fibrillation Sprague-Dawley rat model assessed as reduction in duration of atrial fibrillation at 1.25 mg/kg, ip during day 1 to day 3; format: functional, organism-based; design: dose 1.25 mg/kg; settings: Cardiac atrium
# Rattus norvegicus [19] = assay: Inhibition of Cacl2-Ach-induced atrial fibrillation Sprague-Dawley rat model assessed as reduction in duration of atrial fibrillation at 1.25 mg/kg, ip during day 4 to day 7; format: functional, organism-based; design: dose 1.25 mg/kg; settings: Cardiac atrium
# [20] = Toxicity in SPF mouse compound administered through iv; format: organism-based; settings: in vivo
# In short: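 Acute toxicity by tail-vein iv injection in SPF mice: 70 animals in 7 groups, one given distilled water (30 mL/kg) and six given 84.6, 79.8, 75.3, 71, 67 or 63.2 mg/kg. Behaviour, mental state, excrement and death observed continuously over 0-0.5 h, every 0.5 h to 6 h, then daily for 15 days. LD50 derived by the Bliss-Finney method.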
# Rattus norvegicus [21] = assay: Inhibition of Cacl2-Ach-induced atrial fibrillation Sprague-Dawley rat model assessed as increase in atrial effective refractory period at 1.25 mg/kg, ip; settings: Cardiac atrium
# T1 sequence (P22460 whole entry): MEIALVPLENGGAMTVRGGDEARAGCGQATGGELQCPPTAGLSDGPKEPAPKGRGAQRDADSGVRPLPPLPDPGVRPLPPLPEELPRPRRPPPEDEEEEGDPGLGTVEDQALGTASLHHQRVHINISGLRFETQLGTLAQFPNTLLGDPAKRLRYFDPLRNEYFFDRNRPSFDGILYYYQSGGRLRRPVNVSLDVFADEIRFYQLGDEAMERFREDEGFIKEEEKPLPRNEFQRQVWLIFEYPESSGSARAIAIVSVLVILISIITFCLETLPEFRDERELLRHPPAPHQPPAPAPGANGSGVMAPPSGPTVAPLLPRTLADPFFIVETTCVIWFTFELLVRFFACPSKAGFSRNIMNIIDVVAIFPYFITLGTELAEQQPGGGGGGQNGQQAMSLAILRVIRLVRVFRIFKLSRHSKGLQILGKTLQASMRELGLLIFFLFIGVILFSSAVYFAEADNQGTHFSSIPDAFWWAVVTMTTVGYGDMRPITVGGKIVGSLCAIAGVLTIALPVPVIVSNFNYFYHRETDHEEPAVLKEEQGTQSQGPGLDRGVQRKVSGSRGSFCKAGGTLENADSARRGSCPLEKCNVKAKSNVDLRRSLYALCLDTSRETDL
smiles,measurement,setting,value
O=C(c1cccs1)N1CCN(CCOc2ccc(Cl)cc2Cl)CC1,IC50,[1],1.48 µM
same,pKa,[2],5.23
same,logD,[3],3.73
same,Papp B→A,[4],19.1 ×10⁻⁶ cm/s
same,Papp A→B,[5],17 ×10⁻⁶ cm/s
same,Papp B→A,MDR1 [6],31.5 ×10⁻⁶ cm/s
same,Papp A→B,MDR1 [7],39.1 ×10⁻⁶ cm/s
same,Ratio,MDCK [8],0.89
same,Ratio,MDCK [9],1.24
CC(C)NCC(O)c1ccc(NS(C)(=O)=O)cc1 (stereo unspecified),Activity,Rattus norvegicus [10],inactive
same,Activity,Rattus norvegicus [11],Active
same,Activity,Rattus norvegicus [12],Active
O=C(CN1CCN(CCOc2ccc(Cl)cc2)CC1)Nc1ccccc1Cl,IC50,[1],3.59 µM
O=C(c1cccs1)N1CCN(c2ccc(OC(F)(F)F)cc2)CC1,IC50,[1],48.4 µM
Cc1ccc(OCCN2CCN(CC(=O)Nc3nccs3)CC2)c(C)c1,IC50,[1],17.2 µM
O=C(c1cccs1)N1CCN(CCOc2ccccc2)CC1,IC50,[1],37.5 µM
O=C(c1cccs1)N1CCN(CCOc2ccc(Br)cc2)CC1,IC50,[1],12.2 µM
N#Cc1ccc(OCCN2CCN(CC(=O)Nc3nccs3)CC2)cc1,IC50,[1],0.97 µM
same,pKa,[2],6.37
same,logD,[3],1.72
same,Papp,MDCK [13],16.7 ×10⁻⁶ cm/s
same,Papp,MDCK [14],14.8 ×10⁻⁶ cm/s
same,Papp,MDCK [15],19.8 ×10⁻⁶ cm/s
same,Papp,MDCK [16],18.9 ×10⁻⁶ cm/s
same,Ratio,MDCK [8],1.14
same,Ratio,MDCK [9],1.14
Cc1ccc(NC(=O)CN2CCN(CCOc3ccc(C#N)cc3)CC2)cc1,IC50,[1],4.49 µM
Cc1ccc(OCCN2CCN(C(=O)c3ccccc3)CC2)cc1,IC50,[1],25.3 µM
Cc1ccccc1OCCN1CCN(CC(=O)Nc2ccccc2)CC1,IC50,[1],11.8 µM
O=C(CN1CCN(CCOc2ccccc2)CC1)Nc1ccccc1Cl,IC50,[1],29.4 µM
N#Cc1ccc(OCCN2CCN(CC(=O)Nc3ccccc3)CC2)cc1,IC50,[1],9.1 µM
O=C(CN1CCN(CCOc2ccc(Cl)cc2)CC1)Nc1ccccc1,IC50,[1],4.38 µM
Cc1ccccc1OCCN1CCN(CC(=O)Nc2nccs2)CC1,IC50,[1],1.24 µM
same,pKa,[2],7.11
same,logD,[3],2.45
same,Papp,MDCK [13],34.2 ×10⁻⁶ cm/s
same,Papp,MDCK [14],32.2 ×10⁻⁶ cm/s
same,Papp B→A,MDR1 [6],32.3 ×10⁻⁶ cm/s
same,Papp A→B,MDR1 [7],28.9 ×10⁻⁶ cm/s
same,Ratio,MDCK [8],1.09
same,Ratio,MDCK [9],0.92
Cc1ccc(C(=O)N2CCN(CCOc3ccccc3)CC2)cc1,IC50,[1],7.14 µM
O=C(c1cccs1)N1CCN(CCOc2ccc(OC(F)(F)F)cc2)CC1,IC50,[1],6.44 µM
N#Cc1ccc(OCCN2CCN(C(=O)c3cccs3)CC2)cc1,IC50,[1],10.2 µM
CCOc1ccccc1OCCN1CCN(CC(=O)Nc2nccs2)CC1,inhibition,[17],11.9%
O=C(CN1CCN(CCOc2ccc(Cl)cc2)CC1)Nc1nccs1,IC50,[1],5.18 µM
O=C(c1cccs1)N1CCN(CCOc2ccccc2Cl)CC1,IC50,[1],9.74 µM
CCOC(=O)c1ccc(OCCN2CCN(CC(=O)Nc3nccs3)CC2)cc1,inhibition,[17],32.1%
COc1ccc(NC(=O)CN2CCN(CCOc3ccc(C#N)cc3)CC2)cc1,IC50,[1],14.5 µM
O=C(c1ccccc1)N1CCN(CCOc2ccc(Cl)cc2)CC1,IC50,[1],3.97 µM
COc1ccc(C(=O)N2CCN(CCOc3ccc(Cl)cc3)CC2)cc1,IC50,[1],5.5 µM
O=C(CN1CCN(CCOc2ccc3ccccc3c2)CC1)Nc1nccs1,IC50,[1],68 µM
O=C(CN1CCN(CCOc2ccccc2)CC1)Nc1nccs1,IC50,[1],29.3 µM
O=C(c1cccs1)N1CCN(CCOc2ccc(F)cc2)CC1,IC50,[1],12.7 µM
N#Cc1ccc(OCCN2CCN(C(=O)c3ccccc3)CC2)cc1,IC50,[1],4.23 µM
O=C(c1cccs1)N1CCN(CCOc2ccc(Cl)cc2)CC1,IC50,[1],0.72 µM
same,pKa,[2],6.35
same,logD,[3],1.94
same,Papp B→A,[4],21.9 ×10⁻⁶ cm/s
same,Papp A→B,[5],21.3 ×10⁻⁶ cm/s
same,Papp B→A,MDR1 [6],19.3 ×10⁻⁶ cm/s
same,Papp A→B,MDR1 [7],16.1 ×10⁻⁶ cm/s
same,Ratio,MDCK [8],0.97
same,Ratio,MDCK [9],0.84
same,Activity,Rattus norvegicus [18],inactive
same,Activity,Rattus norvegicus [10],inactive
same,Activity,Rattus norvegicus [19],Active
same,Activity,Rattus norvegicus [11],Active
same,LD50,[20],73.7 mg/kg
same,Activity,Rattus norvegicus [12],Active
same,Activity,Rattus norvegicus [21],Active
COc1ccc(OCCN2CCN(C(=O)c3cccs3)CC2)cc1,IC50,[1],21.9 µM
Cc1ccc(NC(=O)CN2CCN(CCOc3ccccc3)CC2)cc1,IC50,[1],16.1 µM
O=C(CN1CCN(CCOc2ccc(OC(F)(F)F)cc2)CC1)Nc1nccs1,IC50,[1],2.29 µM
same,pKa,[2],6.74
same,logD,[3],3.94
same,Papp,MDCK [13],16.9 ×10⁻⁶ cm/s
same,Papp,MDCK [14],12.2 ×10⁻⁶ cm/s
same,Papp,MDCK [15],19.6 ×10⁻⁶ cm/s
same,Papp,MDCK [16],16.3 ×10⁻⁶ cm/s
same,Ratio,MDCK [8],1.5
same,Ratio,MDCK [9],1.42
COc1ccc(OCCN2CCN(CC(=O)Nc3nccs3)CC2)cc1,IC50,[1],9.13 µM
Cc1ccc(NC(=O)CN2CCN(CCOc3ccc(Cl)cc3)CC2)cc1,IC50,[1],5.02 µM
CC(C)(C)c1ccc(OCCN2CCN(CC(=O)Nc3nccs3)CC2)cc1,IC50,[1],63.2 µM
Cc1cccc(C)c1OCCN1CCN(CC(=O)Nc2nccs2)CC1,IC50,[1],85.9 µM
Cc1ccccc1OCCN1CCN(C(=O)c2cccs2)CC1,IC50,[1],13.5 µM
Cc1ccc(OCCN2CCN(C(=O)c3cccs3)CC2)cc1,IC50,[1],1.52 µM
same,pKa,[2],6.4
same,logD,[3],3.24
same,Papp B→A,[4],31.1 ×10⁻⁶ cm/s
same,Papp A→B,[5],20 ×10⁻⁶ cm/s
same,Papp B→A,MDR1 [6],32.8 ×10⁻⁶ cm/s
same,Papp A→B,MDR1 [7],25.6 ×10⁻⁶ cm/s
same,Ratio,MDCK [8],0.64
same,Ratio,MDCK [9],0.78
Cc1ccc(C(=O)N2CCN(CCOc3ccc(Cl)cc3)CC2)cc1,IC50,[1],4.51 µM
O=C(c1ccccc1)N1CCN(CCOc2ccccc2)CC1,IC50,[1],38.8 µM
COc1ccc(NC(=O)CN2CCN(CCOc3ccc(Cl)cc3)CC2)cc1,IC50,[1],2.62 µM
Cc1ccc(OCCN2CCN(CC(=O)Nc3nccs3)CC2)cc1C,IC50,[1],50.2 µM
COc1ccc(C(=O)N2CCN(CCOc3ccccc3)CC2)cc1,IC50,[1],16.1 µM
O=C(c1ccccc1Cl)N1CCN(CCOc2ccccc2)CC1,IC50,[1],56.7 µM
O=C(CN1CCN(CCOc2ccccc2Cl)CC1)Nc1nccs1,IC50,[1],3.39 µM
COc1ccc(NC(=O)CN2CCN(CCOc3ccccc3)CC2)cc1,IC50,[1],10.1 µM
CCCCc1oc2ccc(NS(C)(=O)=O)cc2c1C(=O)c1ccc(OCCCN(CCCC)CCCC)cc1 [DRONEDARONE HYDROCHLORIDE],IC50,[1],2.37 µM
same,Activity,Rattus norvegicus [18],inactive
same,Activity,Rattus norvegicus [19],Active
same,Activity,Rattus norvegicus [21],Active
O=C(CN1CCN(CCOc2ccccc2)CC1)Nc1ccccc1,IC50,[1],28.6 µM
O=C(CN1CCN(CCOc2ccc(OC(F)(F)F)cc2)CC1)Nc1ccccc1,IC50,[1],7.33 µM
Cc1ccc(OCCN2CCN(CC(=O)Nc3nccs3)CC2)cc1,IC50,[1],8.93 µM
